Experimental data from ChEMBL document CHEMBL1153616, “Synthesis and antiviral activity of new pyrazole and thiazole derivatives” (Eur J Med Chem, 2009).
In brackets after ≈: the same amount, converted by molar mass.

Legend:
[1] = tested on: Vesicular stomatitis virus; assay: Antiviral activity against Vesicular stomatitis virus infected in human HEL cells assessed as inhibition of virus-induced cytopathicity after 3 days; type: functional, organism-based; details: 72 h
Human alphaherpesvirus 1 [2] = assay: Antiviral activity against thymidine kinase-deficient ACV-resistant HSV1 KOS infected in human HEL cells assessed as inhibition of virus-induced cytopathicity after 3 days; type: functional, organism-based; details: Human alphaherpesvirus 1, KOS, 72 h
Human alphaherpesvirus 1 [3] = assay: Antiviral activity against HSV1 KOS infected in human HEL cells assessed as inhibition of virus-induced cytopathicity after 3 days; type: functional, organism-based; details: Human alphaherpesvirus 1, KOS, 72 h
Human alphaherpesvirus 2 = assay: Antiviral activity against HSV2 G infected in human HEL cells assessed as inhibition of virus-induced cytopathicity after 3 days; type: functional, organism-based; details: Human alphaherpesvirus 2, strain G, 72 h
Procedure, shortened: (§1)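 Confluent cell monolayers infected with 100 CCID50 virus; after 2 h adsorption at 37 °C, virus removed and serial compound dilutions added (DMSO stocks 10 mg/ml). Incubated 37 °C for 3 days until complete CPE in untreated virus control. EC50 = concentration protecting 50% of infected cells from viral cytopathogenicity; ">" marks highest concentration tested.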

[4] = Cytotoxicity against HEL cells assessed as minimum cytotoxic concentration required to cause microscopically detectable alteration in normal cell morphology; type: cell-based; details: human
Procedure, shortened: (§2)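 Run in parallel with antiviral assays on uninfected cell cultures; test compounds from 10 mg/ml DMSO stocks in serial dilution. Value is minimum cytotoxic concentration (MCC) producing microscopically detectable alteration of normal cell morphology.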

Vaccinia virus = assay: Antiviral activity against Vaccinia virus infected in human HEL cells assessed as inhibition of virus-induced cytopathicity after 3 days; type: functional, organism-based; details: Orthopoxvirus vaccinia, 72 h
[5] = Cytotoxicity against human HeLa cells assessed as minimum cytotoxic concentration required to cause microscopically detectable alteration in normal cell morphology; type: cell-based; procedure, shortened: as §2
[6] = Cytotoxicity against african green monkey Vero cells assessed as minimum cytotoxic concentration required to cause microscopically detectable alteration in normal cell morphology; type: cell-based; details: chlorocebus sabaeus; procedure, shortened: as §2
Coxsackievirus B4 [7] = assay: Antiviral activity against Coxsackievirus B4 infected in human HeLa cells assessed as inhibition of virus-induced cytopathicity after 3 days; type: functional, organism-based; details: Enterovirus B, 72 h
Procedure, shortened: (§3)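 Confluent cell monolayers infected with 100 CCID50 virus; after 2 h adsorption at 37 °C, virus removed and serial compound dilutions added (DMSO stocks 10 mg/ml). Incubated 37 °C for 3 days until complete CPE in untreated virus control.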

[8] = tested on: Respiratory syncytial virus; assay: Antiviral activity against RSV infected in human HeLa cells assessed as inhibition of virus-induced cytopathicity after 3 days; type: functional, organism-based; details: 72 h; procedure, shortened: as §1
Human respirovirus 3 = assay: Antiviral activity against Parainfluenza virus type 3 infected in african green monkey Vero cells assessed as inhibition of virus-induced cytopathicity after 3 days; type: functional, organism-based; details: Human respirovirus 3, Vero, 72 h; procedure, shortened: as §1
Coxsackievirus B4 [9] = assay: Antiviral activity against Coxsackievirus B4 infected in african green monkey Vero cells assessed as inhibition of virus-induced cytopathicity after 3 days; type: functional, organism-based; details: Enterovirus B, 72 h; procedure, shortened: as §1
Sindbis virus = assay: Antiviral activity against Sindbis virus infected in african green monkey Vero cells assessed as inhibition of virus-induced cytopathicity after 3 days postinfection; type: functional, organism-based; details: 72 h; procedure, shortened: as §1
Punta Toro virus = assay: Antiviral activity against Punta Toro virus infected in african green monkey Vero cells assessed as inhibition of virus-induced cytopathicity after 3 days; type: functional, organism-based; details: 72 h; procedure, shortened: as §3
[10] = tested on: Mammalian orthoreovirus 1; assay: Antiviral activity against Reovirus 1 infected in african green monkey Vero cells assessed as inhibition of virus-induced cytopathicity after 3 days; type: functional, organism-based; details: Mammalian orthoreovirus 1, Vero, 72 h; procedure, shortened: as §1
[11] = tested on: Vesicular stomatitis virus; assay: Antiviral activity against Vesicular stomatitis virus infected in human HeLa cells assessed as inhibition of virus-induced cytopathicity after 3 days; type: functional, organism-based; details: 72 h

| SMILES | EC50 [1] | EC50 (Human alphaherpesvirus 1 [2]) | EC50 (Human alphaherpesvirus 1 [3]) | EC50 (Human alphaherpesvirus 2) | MCC [4] | EC50 (Vaccinia virus) | MCC [5] | MCC [6] | EC50 (Coxsackievirus B4 [7]) | EC50 [8] | EC50 (Human respirovirus 3) | EC50 (Coxsackievirus B4 [9]) | EC50 (Sindbis virus) | EC50 (Punta Toro virus) | EC50 [10] | EC50 [11] |
| --- | --- | --- | --- | --- | --- | --- | --- | --- | --- | --- | --- | --- | --- | --- | --- | --- |
| Nc1nc2c(ncn2COC(CO)CO)c(=O)[nH]1 [GANCICLOVIR] | > 100 µg/mL | 6 µg/mL (≈ 23.5 µM) | 0.08 µg/mL (≈ 0.313 µM) | 0.08 µg/mL (≈ 0.313 µM) | > 100 µg/mL | > 100 µg/mL | – | – | – | – | – | – | – | – | – | – |
| CC(=O)N1N=C(c2ccc(Br)cc2)CC1c1ccc(OCc2ccccc2)cc1 (stereo unspecified) | > 20 µg/mL | > 20 µg/mL | > 20 µg/mL | > 20 µg/mL | 100 µg/mL | > 20 µg/mL | 100 µg/mL | 100 µg/mL | > 20 µg/mL | > 20 µg/mL | > 20 µg/mL | > 20 µg/mL | > 20 µg/mL | > 20 µg/mL | > 20 µg/mL | > 20 µg/mL |
| Nc1ccn(C[C@@H](CO)OCP(=O)(O)O)c(=O)n1.O.O [CIDOFOVIR] | > 250 µg/mL | 5 µg/mL | 3 µg/mL | 5 µg/mL | > 250 µg/mL | 10 µg/mL | – | – | – | – | – | – | – | – | – | – |
| Cc1ccc(-c2csc(N3N=C(c4ccc(Cl)cc4)CC3c3ccc(OCc4ccccc4)cc3)n2)cc1 (stereo unspecified) | > 20 µg/mL | > 20 µg/mL | > 20 µg/mL | > 20 µg/mL | 100 µg/mL | > 20 µg/mL | > 100 µg/mL | 100 µg/mL | > 100 µg/mL | > 100 µg/mL | > 20 µg/mL | > 20 µg/mL | > 20 µg/mL | > 20 µg/mL | > 20 µg/mL | > 100 µg/mL |
| Nc1ncnc2c1ncn2C[C@H](O)CO [(S)-DHPA] | – | – | – | – | – | – | > 250 µg/mL | > 250 µg/mL | > 250 µg/mL | > 250 µg/mL | > 250 µg/mL | > 250 µg/mL | > 250 µg/mL | > 250 µg/mL | > 250 µg/mL | > 250 µg/mL |
| O=C1CSC(N2N=C(c3ccccc3)CC2c2ccc(OCc3ccccc3)cc2)=N1 (stereo unspecified) | > 20 µg/mL | > 20 µg/mL | > 20 µg/mL | > 20 µg/mL | 100 µg/mL | > 20 µg/mL | 100 µg/mL | 100 µg/mL | > 20 µg/mL | > 20 µg/mL | > 20 µg/mL | > 20 µg/mL | > 20 µg/mL | > 20 µg/mL | > 20 µg/mL | > 20 µg/mL |
| O=C1CSC(N2N=C(c3ccc(Cl)cc3)CC2c2ccc(OCc3ccccc3)cc2)=N1 (stereo unspecified) | > 20 µg/mL | > 20 µg/mL | > 20 µg/mL | > 20 µg/mL | 100 µg/mL | > 20 µg/mL | 100 µg/mL | 100 µg/mL | > 20 µg/mL | > 20 µg/mL | > 20 µg/mL | > 20 µg/mL | > 20 µg/mL | > 20 µg/mL | > 20 µg/mL | > 20 µg/mL |
| O=c1[nH]c(=O)n([C@H]2C[C@H](O)[C@@H](CO)O2)cc1/C=C/Br [BRIVUDINE] | > 250 µg/mL | > 250 µg/mL | 0.08 µg/mL (≈ 0.24 µM) | 126 µg/mL (≈ 378 µM) | > 250 µg/mL | 10 µg/mL (≈ 30 µM) | – | – | – | – | – | – | – | – | – | – |
| Clc1ccc(-c2csc(N3N=C(c4ccccc4)CC3c3ccc(OCc4ccccc4)cc3)n2)cc1 (stereo unspecified) | > 20 µg/mL | > 20 µg/mL | > 20 µg/mL | > 20 µg/mL | 100 µg/mL | > 20 µg/mL | 100 µg/mL | 100 µg/mL | > 20 µg/mL | > 20 µg/mL | > 20 µg/mL | > 20 µg/mL | > 20 µg/mL | > 20 µg/mL | > 20 µg/mL | > 20 µg/mL |
| Cc1ccc(-c2csc(N3N=C(c4ccc(Br)cc4)CC3c3ccc(OCc4ccccc4)cc3)n2)cc1 (stereo unspecified) | > 20 µg/mL | > 20 µg/mL | > 20 µg/mL | > 20 µg/mL | 100 µg/mL | > 20 µg/mL | > 100 µg/mL | 100 µg/mL | > 100 µg/mL | > 100 µg/mL | > 20 µg/mL | > 20 µg/mL | > 20 µg/mL | > 20 µg/mL | > 20 µg/mL | > 100 µg/mL |
| NC(=S)N1N=C(c2ccccc2)CC1c1ccc(OCc2ccccc2)cc1 (stereo unspecified) | > 20 µg/mL | > 20 µg/mL | > 20 µg/mL | > 20 µg/mL | 100 µg/mL | > 20 µg/mL | ≥ 20 µg/mL | 100 µg/mL | > 20 µg/mL | > 20 µg/mL | > 20 µg/mL | > 20 µg/mL | > 20 µg/mL | > 20 µg/mL | > 20 µg/mL | > 20 µg/mL |
| Clc1ccc(-c2csc(N3N=C(c4ccc(Br)cc4)CC3c3ccc(OCc4ccccc4)cc3)n2)cc1 (stereo unspecified) | > 100 µg/mL | > 100 µg/mL | > 100 µg/mL | > 100 µg/mL | > 100 µg/mL | > 100 µg/mL | > 100 µg/mL | > 100 µg/mL | > 100 µg/mL | > 100 µg/mL | > 100 µg/mL | > 100 µg/mL | > 100 µg/mL | > 100 µg/mL | > 100 µg/mL | > 100 µg/mL |
| CC(=O)N1N=C(c2ccccc2)CC1c1ccc(OCc2ccccc2)cc1 (stereo unspecified) | > 20 µg/mL | > 20 µg/mL | > 20 µg/mL | > 20 µg/mL | 100 µg/mL | > 20 µg/mL | > 100 µg/mL | 100 µg/mL | > 100 µg/mL | > 100 µg/mL | > 20 µg/mL | > 20 µg/mL | > 20 µg/mL | > 20 µg/mL | > 20 µg/mL | > 100 µg/mL |
| NC(=O)c1ncn([C@@H]2O[C@H](CO)[C@@H](O)[C@H]2O)n1 [RIBAVIRIN] | > 250 µg/mL | > 250 µg/mL | > 250 µg/mL | > 250 µg/mL | > 250 µg/mL | 146 µg/mL (≈ 598 µM) | > 250 µg/mL | > 250 µg/mL | – | 10 µg/mL (≈ 40.9 µM) | 45 µg/mL (≈ 184 µM) | > 250 µg/mL | > 250 µg/mL | – | > 250 µg/mL | 29 µg/mL (≈ 119 µM) |
